A selection: hits, their analogues and other compounds. The true share with any hit is near 2.6%.
Exocytosis inh = lytic granule exocytosis inhibition; inhibition, % at 10 µM; 360,000 tested, 0.66% active; TALL-104 LAMP-1 surface exposure, flow cytometry; cells stimulated with thapsigargin and PMA;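 active = inhibition above about 55%, limit read from the data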
MC4R barr agon = human MC4R agonism via beta-arrestin; U2OS MC4R beta-arrestin complementation, luminescence; percent of melanotan II response, DMSO zero; P32245; AID 540308; activation, % at 8.9 µM; 360,000 tested, 0.98% active;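 active = activation above a per-plate cutoff, the mean activation of sample wells on that plate plus 3 SD, cut at about 8% in these data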
Tb MetRS inh = blocks T. brucei methionyl-tRNA synthetase activity. inhibition, % at 11.9 µM. 360,000 tested, 0.4% active. purified T. brucei MetRS, ATP depletion, Kinase-Glo luminescence;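 active = inhibition above a per-plate cutoff of the control wells' mean inhibition plus 3 SD, cut at about 5.5% in these data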;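 also: 0% = DMSO wells median and 100% = median of wells with control inhibitor compound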
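Material: T. brucei methionyl-tRNA synthetase, purified; reagent: substrates ATP, L-methionine and bulk Escherichia coli tRNA; dosing: 11.9 µM single point; timing: 15 min plus 2 h at 25 °C; detection: luminescence of leftover ATP; evaluation: % inhibition; control set: DMSO-only wells as low control; replicates: singlicate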
ABCB6 inh 2 = inhibitors of human ABC transporter ABCB6; 360,000 tested, 0.19% active; K562-ABCB6 porphyrin accumulation, flow cytometry, 1 h; stronger effect = lower value; Q9NP58; fluorescence ratio to DMSO, % at 10 µM; AID 602162;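 active = fluorescence ratio to DMSO below 75%, the collection mean minus 3 SD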;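 also: signal is porphyrin accumulated inside mitochondria; 100% equals median channel fluorescence of DMSO control wells; lower ratio means ABCB6 inhibition with less porphyrin fluorescence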
Target sequence (Q9NP58 whole entry, looked up): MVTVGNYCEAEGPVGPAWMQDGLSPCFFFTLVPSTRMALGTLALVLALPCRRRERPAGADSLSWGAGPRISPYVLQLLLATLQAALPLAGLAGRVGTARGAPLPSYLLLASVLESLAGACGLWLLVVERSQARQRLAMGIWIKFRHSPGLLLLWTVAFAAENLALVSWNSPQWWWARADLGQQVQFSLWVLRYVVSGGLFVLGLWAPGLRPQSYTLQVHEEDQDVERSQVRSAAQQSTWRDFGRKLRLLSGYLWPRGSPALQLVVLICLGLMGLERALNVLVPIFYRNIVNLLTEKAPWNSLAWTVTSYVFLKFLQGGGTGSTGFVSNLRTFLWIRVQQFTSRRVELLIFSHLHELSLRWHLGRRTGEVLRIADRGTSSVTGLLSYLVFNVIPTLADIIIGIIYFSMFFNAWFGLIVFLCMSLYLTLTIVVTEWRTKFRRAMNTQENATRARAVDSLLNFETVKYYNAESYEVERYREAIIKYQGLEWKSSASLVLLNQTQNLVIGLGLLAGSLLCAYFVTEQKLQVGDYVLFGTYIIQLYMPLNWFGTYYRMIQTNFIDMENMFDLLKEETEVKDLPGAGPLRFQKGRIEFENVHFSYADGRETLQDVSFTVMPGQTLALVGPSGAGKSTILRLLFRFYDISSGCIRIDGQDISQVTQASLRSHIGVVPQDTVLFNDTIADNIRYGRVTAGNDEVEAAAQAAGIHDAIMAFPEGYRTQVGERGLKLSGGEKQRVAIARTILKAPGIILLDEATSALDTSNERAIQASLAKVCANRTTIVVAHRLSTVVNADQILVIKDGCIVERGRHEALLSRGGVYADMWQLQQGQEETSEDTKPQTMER
hiPSC survival = hiPSC single-cell survival enhancement; ATPlite luminescence; 100% = ROCK inhibitor wells, 0% = DMSO; survival enhancement, % at 20 µM; 360,000 tested, 0.044% active; AID 602274; in the data active = survival enhancement above about 18%;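 also: cells exposed to compounds for 16 hours before the ATP read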
MC4R antag cAMP = human MC4R antagonism in cAMP assay. P32245. MC4R-expressing cells, MTII-stimulated cAMP, LANCE TR-FRET. inhibition, % at 6.5 µM. 360,000 tested, 0.48% active. AID 540295;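 active = inhibition above its plate's cutoff, the mean of tested wells on that plate plus 3 SD, cut at about 29% in these data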;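 also: 0% = Melanotan II alone and 100% = Melanotan II plus saturating MCL0020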
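system = U2OS cells with stable human MC4R expression | also added = Melanotan II challenge after compound preincubation | dosing = one concentration, 6.5 µM nominal | incubation = compound 30 min, challenge 1 h, detection 1 h | measured by = TR-FRET with Eu-cAMP and labeled anti-cAMP, 671 nm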
TbMetRS confirm = Trypanosoma brucei MetRS inhibition confirmed | shares compounds with Tb MetRS inh | T. brucei MetRS enzyme, luminescence (ATP depletion) | inhibition, % at 11.9 µM | 1,400 tested, 93% active; in the data active = inhibition above about 7%
Jurkat cytotox = counter-screen for T. brucei MetRS inhibitors: Jurkat cell cytotoxicity; inhibition, % at 8.3 µM; AID 624413; Jurkat cells viability, ATP luminescence; 1,400 tested, 12% active; shares compounds with Tb MetRS inh; in the data active = inhibition above about 15%;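 also: 0% = vehicle and 100% = reference inhibitor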
Tb MetRS inh FP = orthogonal test for Trypanosoma brucei MetRS inhibitors; shares compounds with Tb MetRS inh; purified T. brucei MetRS, fluorescence polarization; inhibition, % at 11.9 µM; 1,400 tested, 44% active; AID 651607; in the data active = inhibition above about 17%;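 also: 0% = vehicle wells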
Active calls of the source: *; nt = not tested or not shown.

SMILES | Exocytosis inh | MC4R barr agon | Tb MetRS inh | ABCB6 inh 2 | hiPSC survival | MC4R antag cAMP | TbMetRS confirm | Jurkat cytotox | Tb MetRS inh FP
CN(C)C(=O)c1ccccc1Sc1ccc(Cl)cc1Cl | 2 | -1 | 6.0* | 99 | 1 | -6 | 16* | -5 | 3
COc1ccc(NC(=O)c2ccccc2NC(=O)CSc2ccc(Cl)cc2)cc1 | 8 | 0 | -1 | 95 | -3 | -5 | nt | nt | nt
O=C(COc1ccc([N+](=O)[O-])cc1)NCCc1nc2ccccc2[nH]1 | -3 | -1 | 6.9* | 100 | 0 | 13 | 12* | 5 | 11
COc1ccc2[nH]c(=O)c(CN(C(C)=O)C3CCCCC3)cc2c1 | -2 | 0 | 9.6* | 100 | -2 | 1 | 15* | 3 | 11
O=C1CC2(CCN(C(=O)C(=O)c3c[nH]c4ccccc34)CC2)Oc2ccccc21 | -15 | 2 | 20* | 99 | 0 | 16 | 33* | -4 | 18*
CN(C)c1ccc(CNCCC(Cc2ccccc2)c2ccco2)cc1 (centres undefined) | 45 | 5 | 2 | 102 | 0 | 3 | nt | nt | nt
O=C(NCc1cccc(Cl)c1)NCc1cccc(Cl)c1 | -6 | 7 | 6.2* | 102 | 0 | -7 | 9.3* | 9 | 8
COc1ccc(C(C#N)=Cc2ccc(OC)c(OC)c2)cc1 | 16 | -1 | 0 | 96 | 1 | 8 | nt | nt | nt
COc1ccc(CNC(=O)CSc2nc3ccc(C)cc3[nH]2)cc1 | -1 | 0 | 29* | 103 | 0 | 23 | 48* | -2 | 21*
O=C(Cc1nc2ccccc2[nH]1)c1ccc([N+](=O)[O-])cc1 | 1 | -4 | 8.0* | 101 | 0 | 8 | 5.8* | 10 | 7
O=C(NCCC(=O)N(CCc1ccccc1)Cc1ccccc1)c1ccc(Br)cc1 | -5 | 3 | 2 | 94 | 0 | 0 | nt | nt | nt
Brc1ccc(-c2ccc(/C=N/Nc3nc4ccccc4[nH]3)o2)cc1 | 5 | -4 | 11* | 102 | -5 | 7 | 7.9* | 12 | 20*
NS(=O)(=O)c1ccc(NC(=O)c2c(F)cccc2Cl)cc1 | -2 | 0 | 7.9* | 104 | 2 | -2 | 4 | -4 | 1
CCCCc1c(-c2ccccc2OC)ncn1CCc1cccc(OC)c1 | 8 | nt | 9.9* | 121 | -1 | nt | 23* | 36* | 1
COc1ccc(NC(=O)N(Cc2cc3cc(C)ccc3[nH]c2=O)CC2CCCO2)cc1 (centres undefined) | 0 | -3 | 12* | 114 | 0 | 4 | 49* | 12 | 17*
CN(CC(=O)Nc1ccccc1Br)C(=O)c1cccn1C | -4 | -1 | 0 | 99 | 3 | 8 | nt | nt | nt
c1ccc(CNc2nc3ccccc3[nH]2)cc1 | -1 | 0 | 26* | 100 | -3 | 10 | 35* | 9 | 20*
CC(=O)c1cccc(NC(=O)COC(=O)Cn2cnc3ccccc32)c1 | -4 | 0 | 0 | 94 | 0 | -2 | nt | nt | nt
Cc1ccc(-n2c(SCC(=O)NCc3ccco3)nc3sc4c(c3c2=O)CC(C)(C)SC4)cc1 | -1 | -2 | 0 | 83 | 0 | -1 | nt | nt | nt
COc1ccccc1/C=C/C=N/n1c(-c2cc(C)[nH]n2)n[nH]c1=S | -2 | -1 | 0 | 97 | 2 | 4 | nt | nt | nt
Cc1ccc(N2C(=O)c3ccccc3NC2(C(=O)O)c2ccccc2)cc1Cl (centres undefined) | -3 | -2 | 1 | 99 | 1 | 10 | nt | nt | nt
O=C(C(=O)N1CCN(C(=O)c2ccco2)CC1)c1c[nH]c2ccccc12 | 3 | 0 | 5.8* | 104 | 2 | 3 | 12* | 0 | 5
O=C(CSc1nc2ccccc2[nH]1)NC1CCCC1 | -2 | -1 | 1 | 97 | 0 | 0 | nt | nt | nt
O=C(CN1CCOCC1)Nc1nc(-c2ccccc2)cs1 | 4 | 0 | 6.7* | 103 | 0 | 2 | 2 | 3 | 1
Clc1cccc(CNc2nc(-c3cccnc3)nc3ccccc23)c1 | 99* | 8 | 18* | 99 | 0 | 1 | 40* | 12 | 28*
SMILES | Exocytosis inh | MC4R barr agon | Tb MetRS inh | ABCB6 inh 2 | hiPSC survival | MC4R antag cAMP | TbMetRS confirm | Jurkat cytotox | Tb MetRS inh FP
CCOC(=O)CN(C(=O)CSc1nnc2c(n1)[nH]c1ccc(F)cc12)c1ccccc1 | -2 | 1 | 6.3* | 97 | -2 | 3 | 17* | 2 | 10
O=C(NCc1nc2ccccc2[nH]1)C1=C[C@@H](c2ccc(Br)cc2)C[C@@H](OCc2ccc(CO)cc2)O1 | -11 | -2 | 79* | 95 | 1 | 10 | 101* | 4 | 84*
Cc1ccc(C(=O)C(C)OC(=O)Cn2[nH]c(=O)c3ccccc3c2=O)cc1C (centres undefined) | -1 | 1 | 0 | 97 | 3 | -5 | nt | nt | nt
NC(=NCc1ccccc1)NN=Cc1ccnc2ccccc12 | -20 | nt | 7.1* | 96 | -2 | nt | 10* | 12 | 7
COc1ccc(-c2ccc(-c3noc(-c4ccccc4C)n3)c(OC)n2)cc1 | 0 | 0 | 0 | 103 | 7 | 3 | nt | nt | nt
Cc1cccc(CN2CCc3c([nH]c4ccccc34)C2)c1 | 15 | 1 | 5.8* | 106 | 0 | -6 | 15* | 13 | 7
O=C(COc1nsnc1N1CCOCC1)Nc1ccc(Cl)cc1 | 14 | 4 | 11* | 104 | 3 | -1 | 23* | -10 | 7
O=C(Cn1cnc2ccccc21)Nc1cccc([N+](=O)[O-])c1 | 0 | -1 | 81* | 93 | -1 | 3 | 95* | 6 | 71*
COC(=O)C1CCN(C(=O)COC(=O)/C=C/c2ccc(O)c(OC)c2)CC1 | -2 | -1 | 0 | 92 | 0 | 4 | nt | nt | nt
COc1ccc(S(=O)(=O)NC2CC3CCC2C3)cc1Br (centres undefined) | -6 | 0 | 0 | 99 | 0 | 11 | nt | nt | nt
O=c1c2c([nH]c3ccc(Br)cc13)CCCC2 | 8 | -2 | 14* | 100 | 2 | 8 | 27* | 5 | 14
Cc1nnc(SCC(=O)Nc2sccc2C(N)=O)s1 | -2 | -1 | -1 | 103 | 0 | -2 | nt | nt | nt

High-throughput results (PubChem)
